Experimental data as given in ChEMBL document CHEMBL1131598, “Synthesis and anticonvulsant activity of a new class of 2-[(arylalky)amino]alkanamide derivatives” (J Med Chem, 1998).

What was measured:
Mus musculus [1] = assay: Anticonvulsant potency using the intravenous-BIC (bicuculline) test in mice; format: functional
Procedure, shortened: (§1)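 Male Crl:CD-1(ICR)BR mice (22-24 g) were dosed orally at 5 mL/kg 60 min before bicuculline 0.6 mg/kg, a dose giving tonic extensor convulsions in at least 97% of vehicle-treated mice. Protection from tonic extension was scored for each mouse. ED50 (95% confidence interval) was obtained by probit analysis, with 10-20 animals per dose.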

Mus musculus [2] = assay: Compound was tested for anticonvulsant potency using the intravenous-BIC (bicuculline) test in mice; 7 out of 20 mice exhibited anticonvulsant activity; format: functional
Mus musculus [3] = species on record: Mus musculus; assay: Anticonvulsant potency using the maximal electroshock test in mice; format: functional
Procedure, shortened: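 Male mice received intra-aural shocks through clip electrodes (0.7 s, 28 mA, 80 Hz pulse train, 0.4 ms pulses), a stimulus giving hindlimb tonic extension in at least 97% of controls. Compound was given orally 60 min or ip 30 min beforehand, at 5 mL/kg. Protection meant complete suppression of the hindlimb tonic extensor component. ED50 (95% confidence interval) was obtained by probit analysis, with 10-20 animals per dose.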

[4] = Toxicity using neurological impairment measured by rotarod test in mice; settings: mouse, in vivo
Procedure, shortened: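 Trained male Crl:CD-1(ICR)BR mice (22-24 g) were dosed orally at 5 mL/kg 60 min before testing on a 3-cm rod rotating at 10 rpm. Falls during a 2-min period were counted. TD50, the dose making 50% of animals fall, was calculated by probit analysis, with 10-20 animals per dose.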

Mus musculus [5] = assay: Compound was tested for anticonvulsant potency using the 3-MPA (3-mercaptopropionic acid) test in mice upon peroral administration; format: functional; settings: po
Procedure, shortened: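 Male Crl:CD-1(ICR)BR mice (22-24 g) were dosed orally at 5 mL/kg 60 min before 3-mercaptopropionic acid 60 mg/kg sc, a dose convulsing at least 97% of vehicle-treated mice. The end point was hindlimb tonic extension. ED50 (95% confidence interval) was obtained by probit analysis, with 10-20 animals per dose.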

Mus musculus [6] = assay: Compound was tested for anticonvulsant potency using the STRY (strychnine) test in mice upon peroral administration; format: functional; settings: po
Mus musculus [7] = assay: Anticonvulsant potency using the PTX (picrotoxin) test in mice by peroral administration; format: functional; settings: po
Mus musculus [8] = species on record: Mus musculus; assay: Compound was tested for toxicity using neurological impairment measured by rotarod test in mice; format: functional
Procedure, shortened: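 Trained male Crl:CD-1(ICR)BR mice, 22-24 g, dosed orally 60 min before being placed on a 3-cm rod turning at 10 rpm. Mice falling during a 2-min test were counted. Dosing volume 5 mL/kg, 10-20 animals/dose. TD50, the dose making 50% fall, by probit analysis with 95% confidence interval. Some values given as fraction affected at one dose.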

Mus musculus [9] = assay: Compound was tested for anticonvulsant potency using the intravenous-BIC (bicuculline) test in mice; 4 out of 20 mice exhibited anticonvulsant activity; format: functional
Mus musculus [10] = assay: Compound was tested for anticonvulsant potency using the intravenous-BIC (bicuculline) test in mice; 0 out of 20 mice exhibited anticonvulsant activity; format: functional
Mus musculus [11] = assay: Compound was tested for anticonvulsant potency using the intravenous-BIC (bicuculline) test in mice; 5 out of 20 mice exhibited anticonvulsant activity; format: functional
Mus musculus [12] = assay: Compound was tested for anticonvulsant potency using the intravenous-BIC (bicuculline) test in mice; compound at 200 mg/kg induced impaired gait, loss of the righting reflex, and impaired breathing; format: functional; procedure, shortened: as §1
Mus musculus [13] = assay: Compound was tested for anticonvulsant potency using the intravenous-BIC (bicuculline) test in mice; 2 out of 20 mice exhibited anticonvulsant activity; format: functional

SMILES | ED50 (Mus musculus [1]) [mg/kg] | ED50 (Mus musculus [3]) [mg/kg] | TD50 [4] [mg/kg] | other results
C[C@@H](NCc1ccc(OCc2ccccn2)cc1)C(N)=O | 172 | – | – | –
CNC(=O)[C@H](Cc1ccccc1)NCc1ccc(OCc2ccccc2)cc1 | 61.2 | – | – | –
CNC(=O)[C@@H](CO)NCc1ccc(OCc2cccc([N+](=O)[O-])c2)cc1 | – | – | – | ED50 (Mus musculus [2]): > 400 mg/kg
C[C@@H](NCc1ccc(CNc2ccccc2)cc1)C(N)=O | 119 | – | – | –
CC[C@@H](NCc1ccc(OCc2ccccc2)cc1)C(N)=O | 55 | 7.2 | 277 | –
CNC(=O)[C@@H](CC(C)C)NCc1ccc(OCc2ccccc2)cc1 | 192 | – | – | –
CCCCCNCC(N)=O [MILACEMIDE] | 701 | – | – | –
C[C@@H](NCc1ccc(OCc2cccs2)cc1)C(N)=O | 61.6 | – | – | –
CN1C(=O)CN=C(c2ccccc2)c2cc(Cl)ccc21 [DIAZEPAM] | 0.29 | 1.2 | – | ED50 (Mus musculus [5]): 0.62 mg/kg; ED50 (Mus musculus [6]): 0.58 mg/kg; ED50 (Mus musculus [7]): 0.52 mg/kg; TD50 (Mus musculus [8]): 6.8 mg/kg
NC(=O)CNCc1ccc(OCc2ccccc2)cc1 | 68.6 | 11.5 | 473 | –
NC(=O)CNCCc1ccccc1 | 286 | – | – | –
C[C@@H](NCc1ccc(CCc2ccccc2)cc1)C(N)=O | 40.3 | 17.8 | 630 | –
CNC(=O)[C@@H](CO)NCc1ccc(OCc2cccc(C)c2)cc1 | 41.3 | 30.6 | 1250 | –
C[C@@H](NCc1ccc(COc2ccccc2)cc1)C(N)=O | 40.3 | 10.6 | 597 | –
O=C(O)CNCc1ccc(OCc2cccc(Cl)c2)cc1 | – | – | – | ED50 (Mus musculus [9]): > 400 mg/kg
C[C@@H](NCc1ccc(OCc2ccoc2)cc1)C(N)=O | 152 | – | – | –
C[C@@H](NCc1ccc(OCc2cccnc2)cc1)C(N)=O | – | – | – | ED50 (Mus musculus [10]): > 400 mg/kg
NC(=O)COCc1ccc(OCc2cccc(Cl)c2)cc1 | – | – | – | ED50 (Mus musculus [2]): > 400 mg/kg
C[C@@H](NCc1ccc(OCCc2ccccc2)cc1)C(N)=O | 24.9 | 12.2 | 1120 | –

SMILES | ED50 (Mus musculus [1]) [mg/kg] | ED50 (Mus musculus [3]) [mg/kg] | TD50 [4] [mg/kg] | other results
NC(=O)CNC(=O)c1ccc(OCc2cccc(Cl)c2)cc1 | – | – | – | ED50 (Mus musculus [11]): 400 mg/kg
C[C@@H](NCc1ccc(SCc2ccccc2)cc1)C(N)=O | 24.8 | 8.6 | 633 | –
C[C@@H](NCc1ccc(OCc2ccc(F)cc2)cc1)C(N)=O | 132 | 16.3 | – | –
CNC(=O)[C@@H](NCc1ccc(OCc2ccccc2)cc1)C(C)O (some centres undefined) | – | – | – | ED50 (Mus musculus [12]): 34.2 mg/kg
C[C@@H](NCc1ccc(OCc2ccccc2F)cc1)C(N)=O | 25.8 | 7 | 549 | –
CNC(=O)[C@@H](Cc1ccccc1)NCc1ccc(OCc2ccccc2)cc1 | – | – | – | ED50 (Mus musculus [13]): > 400 mg/kg
CNC(=O)[C@H](CCSC)NCc1ccc(OCc2ccccc2)cc1 | 239 | – | – | –
Nc1nnc(-c2cccc(Cl)c2Cl)c(N)n1 [LAMOTRIGINE] | 10.2 | 2.2 | 84 | ED50 (Mus musculus [5]): > 40 mg/kg; ED50 (Mus musculus [6]): > 40 mg/kg
CNC(=O)[C@@H](CO)NCc1ccc(OCc2cccc(F)c2)cc1 | 25.1 | 13 | 915 | ED50 (Mus musculus [5]): 35.6 mg/kg; ED50 (Mus musculus [6]): > 250 mg/kg; ED50 (Mus musculus [7]): 120 mg/kg
CNC(=O)[C@@H](CO)NCc1ccc(OCc2ccccc2C(F)(F)F)cc1 | 85.6 | – | – | –
CNC(=O)CNCc1ccc(OCc2cccc(Cl)c2)cc1 | 30.5 | 48.6 | – | –
C[C@@H](NCc1ccc(NCc2ccccc2)cc1)C(N)=O | 9.3 | 11.5 | 217 | ED50 (Mus musculus [5]): 16.3 mg/kg; ED50 (Mus musculus [6]): 50.3 mg/kg; ED50 (Mus musculus [7]): 37.5 mg/kg
C[C@@H](NCc1ccc(OCc2cccc(F)c2)cc1)C(N)=O | 26.9 | 8 | 626 | ED50 (Mus musculus [5]): 21.5 mg/kg; ED50 (Mus musculus [6]): 104 mg/kg; ED50 (Mus musculus [7]): 60.6 mg/kg
CN(C)C(=O)CNCc1ccc(OCc2cccc(Cl)c2)cc1 | – | – | – | ED50 (Mus musculus [12]): 54.2 mg/kg
O=C1NC(=O)C(c2ccccc2)(c2ccccc2)N1 [PHENYTOIN] | 42.1 | 3.8 | – | ED50 (Mus musculus [5]): 11.3 mg/kg; ED50 (Mus musculus [6]): > 200 mg/kg; ED50 (Mus musculus [7]): > 100 mg/kg; TD50 (Mus musculus [8]): 243 mg/kg
CNC(=O)[C@H](NCc1ccc(OCc2ccccc2)cc1)C(C)O (some centres undefined) | – | – | – | ED50 (Mus musculus [12]): 21 mg/kg
NC(=O)CNc1ccc(OCc2cccc(Cl)c2)cc1 | – | – | – | ED50 (Mus musculus [11]): 400 mg/kg
NC(=O)[C@@H](CO)NCc1ccc(OCc2ccccc2)cc1 | 133 | – | – | –
